# Laboratory results taken from publication PMC6982535 (Science (New York, N.Y.), 2019).
# Tests used:
# Type in all cases: cell-based
# THIK-2 = target: T1, THIK-2 (Homo sapiens, UniProt Q9HB15); experiment: Extended screening of K2P channels with BL-1249: THIK-2; details: result in words
# T1 sequence (Q9HB15 1-430): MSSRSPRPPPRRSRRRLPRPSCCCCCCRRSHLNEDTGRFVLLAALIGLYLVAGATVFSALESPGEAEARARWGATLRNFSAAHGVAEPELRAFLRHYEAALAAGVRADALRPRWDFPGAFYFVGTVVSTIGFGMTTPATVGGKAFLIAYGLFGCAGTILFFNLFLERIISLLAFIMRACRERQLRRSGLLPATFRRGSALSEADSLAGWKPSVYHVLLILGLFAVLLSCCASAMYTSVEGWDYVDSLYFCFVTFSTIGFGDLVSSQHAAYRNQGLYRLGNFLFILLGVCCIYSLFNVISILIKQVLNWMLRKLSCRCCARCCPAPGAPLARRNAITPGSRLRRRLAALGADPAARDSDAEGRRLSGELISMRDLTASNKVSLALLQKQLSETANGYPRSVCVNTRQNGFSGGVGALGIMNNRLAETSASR
# TALK-2 = target: T2, TALK-2 (Homo sapiens, UniProt Q96T54); experiment: TALK-2 currents in inside-out patches; details: result in words
# T2 sequence (Q96T54 1-332): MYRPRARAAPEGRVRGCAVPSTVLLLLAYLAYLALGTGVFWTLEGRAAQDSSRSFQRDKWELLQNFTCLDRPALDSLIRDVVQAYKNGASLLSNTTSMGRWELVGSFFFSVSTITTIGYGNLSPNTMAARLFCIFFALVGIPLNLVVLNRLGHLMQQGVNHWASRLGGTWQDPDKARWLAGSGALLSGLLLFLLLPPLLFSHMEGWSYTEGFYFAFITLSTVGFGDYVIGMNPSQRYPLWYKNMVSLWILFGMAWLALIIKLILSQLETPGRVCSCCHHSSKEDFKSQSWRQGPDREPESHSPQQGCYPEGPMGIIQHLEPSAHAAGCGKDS
# Procedure, shortened: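 TALK-2 currents were recorded in inside-out patches from Xenopus oocytes. Fold activation was measured with 50 μM test compound or 1 mM 2-APB, applied at several intracellular pH values.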
# TRAAK = target: T3, TRAAK (Homo sapiens, UniProt Q9NYG8); experiment: Extended screening of K2P channels with BL-1249: TRAAK; details: result in words
# T3 sequence (Q9NYG8 1-393): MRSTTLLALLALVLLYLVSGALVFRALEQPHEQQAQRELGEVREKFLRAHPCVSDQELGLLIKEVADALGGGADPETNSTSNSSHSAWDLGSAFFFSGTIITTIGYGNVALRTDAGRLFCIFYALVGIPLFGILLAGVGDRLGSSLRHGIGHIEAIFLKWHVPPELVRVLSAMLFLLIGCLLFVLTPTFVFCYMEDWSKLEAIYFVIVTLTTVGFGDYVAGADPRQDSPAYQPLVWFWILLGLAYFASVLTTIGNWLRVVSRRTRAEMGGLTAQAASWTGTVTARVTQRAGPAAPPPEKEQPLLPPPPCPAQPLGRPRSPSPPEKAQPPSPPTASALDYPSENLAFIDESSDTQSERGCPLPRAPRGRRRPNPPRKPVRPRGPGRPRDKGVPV
# Kir1.1 = target: T4, Kir1.1 (Homo sapiens, UniProt P48048); experiment: BL-1249 on helix bundle-crossing gated channel Kir1.1; details: result in words
# T4 sequence (P48048 1-391): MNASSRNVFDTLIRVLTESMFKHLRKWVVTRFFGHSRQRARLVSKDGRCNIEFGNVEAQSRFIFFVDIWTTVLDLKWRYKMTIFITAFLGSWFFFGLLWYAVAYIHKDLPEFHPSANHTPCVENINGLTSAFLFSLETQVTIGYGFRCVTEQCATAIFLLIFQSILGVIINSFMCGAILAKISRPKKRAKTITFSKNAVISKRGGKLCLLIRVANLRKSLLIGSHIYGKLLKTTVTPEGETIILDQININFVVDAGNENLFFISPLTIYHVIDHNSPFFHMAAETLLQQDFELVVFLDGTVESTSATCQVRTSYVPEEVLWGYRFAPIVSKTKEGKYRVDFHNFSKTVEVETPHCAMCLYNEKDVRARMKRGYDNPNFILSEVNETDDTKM
# hERG = hERG (Homo sapiens, UniProt Q12809); experiment: hERG channel currents in inside-out patches; details: inside-out patches; result in words
# hERG, sequence (Q12809 whole entry): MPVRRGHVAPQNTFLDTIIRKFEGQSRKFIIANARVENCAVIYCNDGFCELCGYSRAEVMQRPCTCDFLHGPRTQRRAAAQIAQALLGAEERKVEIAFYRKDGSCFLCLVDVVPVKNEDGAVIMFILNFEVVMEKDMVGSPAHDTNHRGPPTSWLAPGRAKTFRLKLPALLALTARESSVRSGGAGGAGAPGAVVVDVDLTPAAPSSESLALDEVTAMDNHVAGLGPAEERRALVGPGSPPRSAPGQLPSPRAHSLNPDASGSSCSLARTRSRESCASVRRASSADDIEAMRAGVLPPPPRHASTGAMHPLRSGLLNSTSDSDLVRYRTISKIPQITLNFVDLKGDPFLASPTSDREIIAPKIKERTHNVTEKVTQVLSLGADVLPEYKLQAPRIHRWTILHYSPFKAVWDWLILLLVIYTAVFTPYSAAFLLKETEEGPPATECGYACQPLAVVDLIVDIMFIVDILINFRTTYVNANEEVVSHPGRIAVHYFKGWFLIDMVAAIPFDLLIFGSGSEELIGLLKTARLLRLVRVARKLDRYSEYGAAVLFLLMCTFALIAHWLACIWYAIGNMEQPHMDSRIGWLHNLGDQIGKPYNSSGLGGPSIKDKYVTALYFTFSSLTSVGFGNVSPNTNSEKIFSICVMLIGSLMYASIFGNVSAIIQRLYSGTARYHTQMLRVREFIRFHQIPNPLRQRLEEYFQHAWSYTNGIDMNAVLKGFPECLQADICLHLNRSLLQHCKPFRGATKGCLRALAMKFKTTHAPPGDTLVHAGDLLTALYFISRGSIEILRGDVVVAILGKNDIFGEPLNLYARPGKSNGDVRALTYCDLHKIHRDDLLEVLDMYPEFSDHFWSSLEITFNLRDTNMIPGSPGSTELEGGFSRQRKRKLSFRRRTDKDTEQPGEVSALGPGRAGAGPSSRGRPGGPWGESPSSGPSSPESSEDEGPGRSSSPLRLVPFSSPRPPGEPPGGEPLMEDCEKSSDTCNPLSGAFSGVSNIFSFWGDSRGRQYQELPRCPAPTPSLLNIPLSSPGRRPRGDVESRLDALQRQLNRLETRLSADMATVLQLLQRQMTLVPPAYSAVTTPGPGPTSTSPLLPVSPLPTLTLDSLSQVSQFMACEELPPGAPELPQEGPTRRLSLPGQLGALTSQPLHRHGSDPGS
# Kv1.1 = Kv1.1 (Homo sapiens, UniProt Q09470); experiment: BL-1249 on helix bundle-crossing gated channel Kv1.1; details: result in words
# Kv1.1, sequence (Q09470 whole entry): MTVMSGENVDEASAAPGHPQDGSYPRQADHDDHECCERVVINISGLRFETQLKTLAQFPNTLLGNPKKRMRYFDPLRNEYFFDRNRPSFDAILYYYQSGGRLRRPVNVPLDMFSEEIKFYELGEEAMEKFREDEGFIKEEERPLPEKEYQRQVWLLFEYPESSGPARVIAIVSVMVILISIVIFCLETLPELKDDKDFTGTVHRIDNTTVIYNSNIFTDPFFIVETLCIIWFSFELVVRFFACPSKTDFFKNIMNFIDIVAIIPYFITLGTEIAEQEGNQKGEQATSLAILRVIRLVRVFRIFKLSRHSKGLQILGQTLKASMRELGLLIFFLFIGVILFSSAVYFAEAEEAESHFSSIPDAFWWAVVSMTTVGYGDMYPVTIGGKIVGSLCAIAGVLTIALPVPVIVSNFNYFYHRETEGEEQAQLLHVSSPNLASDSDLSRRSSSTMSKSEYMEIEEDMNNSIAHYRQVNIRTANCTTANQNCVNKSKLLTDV
# THIK-1 = target: T5, THIK-1 (Homo sapiens, UniProt Q9HB14); experiment: Extended screening of K2P channels with BL-1249: THIK-1; details: result in words
# T5 sequence (Q9HB14 1-408): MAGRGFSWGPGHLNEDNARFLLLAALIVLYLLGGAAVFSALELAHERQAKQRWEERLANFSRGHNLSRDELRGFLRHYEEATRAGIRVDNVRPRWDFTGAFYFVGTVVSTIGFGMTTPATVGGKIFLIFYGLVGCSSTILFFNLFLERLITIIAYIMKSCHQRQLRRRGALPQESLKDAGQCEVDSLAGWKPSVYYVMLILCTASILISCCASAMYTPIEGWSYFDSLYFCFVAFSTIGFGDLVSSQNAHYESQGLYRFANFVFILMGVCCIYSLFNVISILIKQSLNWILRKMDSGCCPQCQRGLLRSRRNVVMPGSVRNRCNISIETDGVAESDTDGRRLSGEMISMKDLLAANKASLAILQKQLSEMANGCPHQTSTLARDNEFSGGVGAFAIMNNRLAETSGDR
structure (smiles),measurement,setting,value
c1ccc(-c2nn[nH]n2)c(Nc2cccc3c2CCCC3)c1 [BL-1249],activation of THIK-2,THIK-2,potent activation
same,activation of TALK-2,TALK-2; extended screening,potent activation
same,pH dependence of TALK-2 activation,"TALK-2; lowering pHi to 5, 50 μM BL-1249 or 1 mM 2-APB",potency dropped strongly
same,activation of TRAAK,TRAAK,potent activation
same,activation of Kir1.1,Kir1.1,not activated
same,opening / activation of hERG channels,hERG,equal efficiency in opening
same,activation of Kv1.1,Kv1.1,not activated
same,activation of THIK-1,THIK-1,potent activation
